Reference: ChEMBL document CHEMBL2413000, “Control of the intracellular levels of prostaglandin E₂ through inhibition of the 15-hydroxyprostaglandin dehydrogenase for wound healing” (Bioorg Med Chem, 2013)
Active and inactive are the calls of the source. The rule behind the calls is not given here.

target: T1, 15-hydroxyprostaglandin dehydrogenase [NAD(+)] (Homo sapiens) (UniProt P15428); test: Inhibition of 15-PGDH in IL-1beta-stimulated human A549 cells assessed as increase in PGE2 level after 5 hrs by enzyme immunoassay; assay type: cell-based; conditions: not given
T1 sequence (whole entry): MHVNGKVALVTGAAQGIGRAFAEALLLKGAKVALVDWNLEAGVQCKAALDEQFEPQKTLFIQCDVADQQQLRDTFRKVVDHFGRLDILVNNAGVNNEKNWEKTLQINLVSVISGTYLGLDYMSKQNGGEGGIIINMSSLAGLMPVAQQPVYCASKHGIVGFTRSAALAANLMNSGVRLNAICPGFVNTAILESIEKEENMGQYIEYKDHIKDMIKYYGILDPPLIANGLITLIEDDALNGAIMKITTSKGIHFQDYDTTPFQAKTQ
Procedure, shortened: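 IL-1β-stimulated A549 cells (RPMI, 10% heat-inactivated FBS, 5% CO₂, 37 °C) exposed to inhibitors at various concentrations for 5 h. PGE₂ in the collected medium quantified by enzyme immunoassay.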

inhibition | SMILES
Dose-dependent effect | O=C1N=C(O)S/C1=C\c1ccc(OCc2ccccc2)c(Cl)c1
Dose-dependent effect | O=C1N=C(O)S/C1=C\c1ccc(OCCCCc2ccccc2)c(Cl)c1
Dose-dependent effect | O=C1N=C(O)S/C1=C\c1ccc(OCCc2ccccc2)c(Cl)c1
Dose-dependent effect | O=C1N=C(O)S/C1=C\c1ccc(OCCCc2ccccc2)c(Cl)c1

target: T1, 15-hydroxyprostaglandin dehydrogenase [NAD(+)] (Homo sapiens); test: Inhibition of 15-PGDH in IL-1beta-stimulated human A549 cells assessed as increase in PGE2 level at 5 uM after 12 hrs by enzyme immunoassay relative to control; conditions: not given

fold change (FC) | SMILES
5 | O=C1N=C(O)S/C1=C\c1ccc(OCCc2ccccc2)c(Cl)c1

target: T1, 15-hydroxyprostaglandin dehydrogenase [NAD(+)] (Homo sapiens); test: Inhibition of 15-PGDH in IL-1beta-stimulated human A549 cells assessed as increase in PGE2 level at 5 uM after 5 hrs by enzyme immunoassay relative to control; assay type: cell-based; conditions: in the assay text read “after 12 hrs” for “after 5 hrs”
Procedure, shortened: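 A549 cells seeded at 5×10^5 per well, incubated overnight in RPMI with FBS and antibiotic at 37 °C, 5% CO₂, then treated with inhibitor at 5 μM. Medium collected (text gives 5 h in one passage, 12 h in methods). PGE₂ measured by kit enzyme immunoassay and compared with untreated control. Three independent experiments.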

inhibition | SMILES
Active | O=C1N=C(O)S/C1=C\c1ccc(OCc2ccccc2)c(Cl)c1
Active | O=C1N=C(O)S/C1=C\c1ccc(OCCCCc2ccccc2)c(Cl)c1
Active | O=C1N=C(O)S/C1=C\c1ccc(OCCCc2ccccc2)c(Cl)c1

tested on: HaCaT; test: Wound healing activity in scratch made human HaCaT cells at 5 uM after 48 hrs by inverted microscopic analysis relative to control; assay type: functional, cell-based; conditions: not given
Procedure, shortened: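 HaCaT cells plated at ca. 5×10^5 per well in DMEM with 10% FBS and 10 µg/mL mitomycin, 37 °C, 5% CO₂, grown to ca. 80% confluence. Monolayer scratched with a 200 µL pipette tip, then incubated with 5 µM test agent; 1 ng TGF-β1 as positive control. Wound width imaged by inverted microscope at wounding and after 48 h, compared with untreated control.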

SMILES | Activity
O=C1N=C(O)S/C1=C\c1ccc(OCCc2ccccc2)c(Cl)c1 | Active

target: T2, 15-hydroxyprostaglandin dehydrogenase [NAD(+)] (Homo sapiens, UniProt P15428); test: Inhibition of human GST-fused 15-PGDH expressed in Escherichia coli BL21 using PGE2 as substrate assessed as formation of NADH by fluorescence spectrophotometric analysis; conditions: not given
T2 sequence (P15428 whole entry): T1 sequence (whole entry)
Procedure, shortened: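 GST-tagged 15-PGDH from pGEX-2T in E. coli BL-21 LysS, IPTG-induced 12 h at 25 °C, glutathione-Sepharose purified. Triplicates per concentration; IC50 derived.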

IC50 [nM] | SMILES
13 | O=C1N=C(O)S/C1=C\c1ccc(OCCC2CCCCC2)cc1Cl
20 | O=C1NC(=O)/C(=C/c2ccc(OCCOC3CCCCC3)c(Cl)c2)S1
211 | O=C1NC(=O)/C(=C/c2ccc(OCCOC3CCCCC3)cc2Cl)S1
9 | O=C1NC(=O)/C(=C/c2ccc(OCC3CCC3)c(Cl)c2)S1
1050 | CC(C)OCCOc1ccc(/C=C2\SC(=O)NC2=O)c(Cl)c1
11 | O=C1NC(=O)/C(=C/c2ccc(OCC3CCCC3)c(Cl)c2)S1
42 | O=C1NC(=O)/C(=C/c2ccc(OCCC3CCCC3)cc2Cl)S1

The remaining lines, values behind:

SMILES | IC50 [nM]
O=C1NC(=O)/C(=C/c2ccc(OCc3ccc([N+](=O)[O-])cc3)c(Cl)c2)S1 | 930
O=C1NC(=O)/C(=C/c2ccc(OCCc3ccccn3)c(Cl)c2)S1 | 4440
O=C1NC(=O)/C(=C/c2ccc(Oc3cccc(/C=C/[N+](=O)[O-])c3)c(Cl)c2)S1 | 59
O=C1NC(=O)/C(=C/c2ccc(OCC3CC4CCC3C4)c(Cl)c2)S1 (stereo unspecified) | 165
O=C1NC(=O)/C(=C/c2ccc(OCCc3ccc([N+](=O)[O-])o3)c(Cl)c2)S1 | 123
CCc1ccc(CCOc2ccc(/C=C3\SC(=O)NC3=O)cc2Cl)nc1 | 2080
O=C1NC(=O)/C(=C/c2ccc(Oc3cccc4c3CCCC4=O)c(Cl)c2)S1 | 71
CC(Oc1ccc(/C=C2\SC(=O)NC2=O)cc1Cl)C1CC1 (stereo unspecified) | 132
O=C1NC(=O)/C(=C/c2ccc(OCc3ccc4c(c3)OCO4)c(Cl)c2)S1 | 193
C=C(C)C1CCC(COc2ccc(/C=C3\SC(=O)NC3=O)cc2Cl)CC1 (stereo unspecified) | 75
O=C1NC(=O)/C(=C/c2ccc(Oc3cccc([N+](=O)[O-])c3)c(Cl)c2)S1 | 100
O=C1NC(=O)/C(=C/c2ccc(OCc3ccc([N+](=O)[O-])cc3)cc2Cl)S1 | 4540
Cc1ncsc1CCOc1ccc(/C=C2\SC(=O)NC2=O)cc1Cl | 5170
O=C1NC(=O)/C(=C/c2ccc(OCCCCc3ccccc3)cc2Cl)S1 | 81
O=C1NC(=O)/C(=C/c2ccc(OC(=O)c3cccs3)c(Cl)c2)S1 | 264
